Results as given in ChEMBL document CHEMBL1142097, “EthA, a common activator of thiocarbamide-containing drugs acting on different mycobacterial targets” (Antimicrob Agents Chemother, 2007).
Converted amounts (≈) assume the structure as drawn. The source made the active and inactive calls. No cut-off for these calls is given here.

Columns and labels:
[1] = system: Mycobacterium tuberculosis; assay: Antimycobacterial activity against Mycobacterium bovis BCG NCTC 5692; type: functional; settings: Mycobacterium tuberculosis variant bovis BCG
How it was run: (§1)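 Agar MIC on Middlebrook 7H9 or 7H11 with OADC (ADC substituted for isoxyl-type drugs) plus graded drug levels; serial 10-fold dilutions of actively growing culture plated, incubated 37°C for 10–14 days; MIC = lowest concentration blocking 99% of growth. Recombinant Pasteur strains selected with 25 μg/ml kanamycin; ethR::hyg mutant carries a hygromycin-marked transposon in ethR.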

[2] = system: Mycobacterium tuberculosis; assay: Antimycobacterial activity against Mycobacterium bovis BCG NCTC 5692 with ethR-knockout mutant; type: functional, variant bovis BCG; how it was run: as §1
[3] = Antimycobacterial activity against Mycobacterium bovis BCG str. Pasteur 1173P2 overexpressing ethA gene; type: functional; settings: Mycobacterium tuberculosis variant bovis BCG; how it was run: as §1
[4] = Antimycobacterial activity against Mycobacterium bovis BCG str. Pasteur 1173P2 overexpressing ethR gene; type: functional; settings: Mycobacterium tuberculosis variant bovis BCG; how it was run: as §1
[5] = system: Mycobacterium tuberculosis; assay: Inhibition of oleic acid synthesis in Mycobacterium bovis BCG NCTC 5692 with ethR-knockout mutant assessed as incorporation of [2-14C]acetate; type: functional, organism-based; settings: variant bovis BCG
How it was run: (§2)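 Mid-log cultures in Sauton medium exposed to graded drug concentrations (μg/ml) for 16 h at 37°C, then pulsed with 1 μCi/ml [2-14C]acetate for 8 h at 37°C. Cells PBS-washed, hydrolysed with 15% tetrabutylammonium hydroxide at 100°C overnight, methylated with CH3I in CH2Cl2; fatty and mycolic acid methyl esters resolved by TLC and autoradiographed.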

[6] = system: Mycobacterium tuberculosis; assay: Inhibition of mycolic acid synthesis in Mycobacterium bovis BCG NCTC 5692 with ethR-knockout mutant assessed as incorporation of [2-14C]acetate; type: functional, organism-based; settings: variant bovis BCG; how it was run: as §2
[7] = system: Mycobacterium tuberculosis; assay: Inhibition of oleic acid synthesis in Mycobacterium bovis BCG NCTC 5692 assessed as incorporation of [2-14C]acetate; type: functional, organism-based; settings: variant bovis BCG; how it was run: as §2
[8] = system: Mycobacterium tuberculosis; assay: Inhibition of mycolic acid synthesis in Mycobacterium bovis BCG NCTC 5692 assessed as incorporation of [2-14C]acetate; type: functional, organism-based; settings: variant bovis BCG; how it was run: as §2

**Q.** Which results are given for `COc1ccc(/C(C)=N/NC(N)=S)cc1`?
**A.** MIC [1]: 2.5 µg/mL (≈ 11.2 µM); MIC [2]: 0.25 µg/mL (≈ 1.12 µM); MIC [3]: 0.25 µg/mL (≈ 1.12 µM); MIC [4]: 0.5 µg/mL (≈ 2.24 µM)

**Q.** Which MIC [1] does the source give for `CC(C)CCSc1ccc(NC(=S)Nc2ccc(SCCC(C)C)cc2)cc1` here?
**A.** The MIC was 25 µg/mL (≈ 57.8 µM).

**Q.** And the MIC [2]?
**A.** Its MIC is 2.5 µg/mL (≈ 5.78 µM).

**Q.** And the MIC [3]?
**A.** Its MIC is 5 µg/mL (≈ 11.6 µM).

**Q.** And the Activity [5]?
**A.** The Activity was “Active”.

**Q.** And the MIC [4]?
**A.** Its MIC is 40 µg/mL (≈ 92.4 µM).

**Q.** And the Activity [6]?
**A.** The Activity was “Active”.

**Q.** For `CC(C)CCOc1ccc(NC(=S)Nc2ccc(OCCC(C)C)cc2)cc1` [TIOCARLIDE], which MIC [1] is on record?
**A.** Its MIC is 1 µg/mL (≈ 2.5 µM).

**Q.** And the Activity [7]?
**A.** Its Activity is “Active”.

**Q.** What about the MIC [2] of the same compound?
**A.** The MIC was 0.5 µg/mL (≈ 1.25 µM).

**Q.** And the Activity [8]?
**A.** Its Activity is “Active”.

**Q.** And the MIC [3]?
**A.** The MIC was 0.1 µg/mL (≈ 0.25 µM).

**Q.** And the Activity [5]?
**A.** The Activity was “Active”.

**Q.** What about the MIC [4] of the same compound?
**A.** Its MIC is 0.25 µg/mL (≈ 0.624 µM).

**Q.** What does the source list for `NC(=S)N/N=C/c1cccnc1` [NICOTHIAZONE]?
**A.** MIC [1]: 25 µg/mL (≈ 139 µM); MIC [2]: 5 µg/mL (≈ 27.7 µM); MIC [3]: 10 µg/mL (≈ 55.5 µM); MIC [4]: 75 µg/mL (≈ 416 µM)

**Q.** Which MIC [1] does the source give for `CCc1cc(C(N)=S)ccn1` [ETHIONAMIDE] here?
**A.** Its MIC is 5 µg/mL (≈ 30.1 µM).

**Q.** What about the MIC [2] of the same compound?
**A.** Its MIC is 0.5 µg/mL (≈ 3.01 µM).

**Q.** And the MIC [3]?
**A.** Its MIC is 0.25 µg/mL (≈ 1.5 µM).

**Q.** And the MIC [4]?
**A.** The MIC was 10 µg/mL (≈ 60.2 µM).

**Q.** What about the Activity [6] of the same compound?
**A.** Its Activity is “Active”.

**Q.** Which results are given for `CC(=O)Nc1ccc(/C=N/NC(N)=S)cc1` [AMITHIOZONE]?
**A.** MIC [1]: 2.5 µg/mL (≈ 10.6 µM); Activity [7]: inactive; MIC [2]: 0.25 µg/mL (≈ 1.06 µM); Activity [8]: Active; MIC [3]: 0.25 µg/mL (≈ 1.06 µM); MIC [4]: 2.5 µg/mL (≈ 10.6 µM); Activity [6]: Active
